# Assay results collected from several papers.
# Lines come from different studies, so protocols differ.
# ELANE: Neutrophil elastase (ELANE, Homo sapiens, UniProt P08246)
# Delta-aminolevulinic acid dehydratase C162A/K59N: Delta-aminolevulinic acid dehydratase (Homo sapiens, UniProt P13716, C162A/K59N)
# MAPK8: Mitogen-activated protein kinase 8 (MAPK8, Homo sapiens, UniProt P45983)
# BRAF: Serine/threonine-protein kinase B-raf (BRAF, Homo sapiens, UniProt P15056)
# RXFP3: Relaxin-3 receptor 1 (RXFP3, Homo sapiens, UniProt Q9NSD7)
# SMUG1: SMUG1 (Homo sapiens, UniProt Q53HV7)
# BACE1: Beta-secretase 1 (BACE1, Homo sapiens, UniProt P56817)
# AVPR2: Vasopressin V2 receptor (AVPR2, Homo sapiens, UniProt P30518)
# MTOR: Serine/threonine-protein kinase mTOR (MTOR, Homo sapiens, UniProt P42345)
# EGFR L858R/T790M: Epidermal growth factor receptor (EGFR, Homo sapiens, UniProt P00533, L858R/T790M)
# ROS1: Proto-oncogene tyrosine-protein kinase ROS (ROS1, Homo sapiens, UniProt P08922)
Compound,target,test,conditions,IC50 [nM]
Cc1cccc(C(=O)n2nc(Cl)c(=O)c3ccccc32)c1,ELANE,"enzyme activity, inhibitor, fluorescence",,970
O=C(O)Cc1ccccc1Nc1c(Cl)cccc1Cl,Delta-aminolevulinic acid dehydratase C162A/K59N,"enzyme activity, inhibitor, absorbance","pH 8, with preincubation",9000
CCN1CCN(c2c(Cl)cccc2NC(=O)c2ccc(Br)o2)CC1,MAPK8,"enzyme activity, inhibitor, TR-FRET",,490
Nc1cccc(-c2cc3c(Oc4cccc(O)c4)ncnc3[nH]2)c1,BRAF,"cell-free assay, inhibitor",,832
CCOC(=O)c1nn(C(=O)c2cccc(C)c2)c2ccccc2c1=O,ELANE,"enzyme activity, inhibitor, fluorescence",,210
O=C(O)c1cccnc1Nc1cccc(C(F)(F)F)c1,Delta-aminolevulinic acid dehydratase C162A/K59N,"enzyme activity, inhibitor, absorbance","pH 8, with preincubation",13000
O=C(O)C1=CC(=C(c2ccc(O)c(C(=O)O)c2)c2ccc(O)c(C(=O)O)c2)C=CC1=O,"DNA polymerase iota (Homo sapiens, UniProt Q9UNA4)","enzyme activity, inhibitor",,99
O=C(Nc1ccn(Cc2ccc(O)cc2C(F)(F)F)n1)c1c(F)cccc1F,"Short transient receptor potential channel 6 (TRPC6, Homo sapiens, UniProt Q9Y210)","ion current, inhibitor",,> 10000
Cc1cc(Nc2cc(CN3CCOCC3)c3nc(C)c(Cc4ccc(Cl)cc4F)n3n2)n[nH]1,"Muscle, skeletal receptor tyrosine-protein kinase (MUSK, Homo sapiens, UniProt O15146)","enzyme activity, inhibitor, TR-FRET",,147
O=C(Nc1ccc(-c2nc(-c3ccc(C(F)(F)F)cc3)no2)cc1)C1CC(=O)N(Cc2cccnc2)C1 (stereo not drawn),RXFP3,"cAMP, antagonist, TR-FRET",,2170
CC(C)c1cc(NC(=O)Nc2ccc(F)c(F)c2)n(-c2ccccc2)n1,"Kir3.1/Kir3.2 (Homo sapiens, UniProt P48051+P48549)","ion flux, inhibitor",,2500
O=C(Nc1ccc(Cl)cc1)N1CCC(n2c(=O)[nH]c3c(Br)cccc32)CC1,SMUG1,"enzyme activity, inhibitor",,> 100000
CCOC(F)(F)c1nnc2cnc(-c3cnc(OCC(F)(F)F)c(F)c3)cn12,"Sodium channel protein type 8 subunit alpha (Rattus norvegicus, UniProt O88420)","ion current, inhibitor, patch clamp",,180
Cc1cc2cc(c1)C(=O)N[C@H]([C@H](O)CN(Cc1cccc(C(C)C)c1)C(=O)OC(C)(C)C)CCC/C=C/CCCC2=O,BACE1,"enzyme activity, inhibitor",,> 10000
Cc1cccc(C(=O)Oc2cnnc3ccc([N+](=O)[O-])cc23)c1,ELANE,"enzyme activity, inhibitor, fluorescence",,590
NCCCC[C@H](NC(=O)[C@@H]1CCCN1C(=O)[C@@H]1CSSC[C@H](N)C(=O)N[C@@H](Cc2ccc(O)cc2)C(=O)N[C@@H](Cc2ccccc2)C(=O)N[C@@H](CCC(N)=O)C(=O)N[C@@H](CC(N)=O)C(=O)N1)C(=O)NCC(N)=O,AVPR2,"ligand displacement, radioligand",cell membranes,14
CC(C)(C)n1nc(-c2ccc3nc(OC4CC4)ccc3c2)c(C(N)=O)c1N,BRAF,cell-free assay,,> 10000
NS(=O)(=O)c1cc2c(cc1C(F)(F)F)NC(Cc1ccccc1)NS2(=O)=O (stereo not drawn),Delta-aminolevulinic acid dehydratase C162A/K59N,"enzyme activity, inhibitor, absorbance","pH 8, with preincubation",130000
Cc1ccccc1-c1noc(-c2ccc(NC(=O)C3CC(=O)N(Cc4cccnc4)C3)cc2)n1 (stereo not drawn),RXFP3,"cAMP, antagonist, TR-FRET",,> 10000
CCCS(=O)(=O)Nc1ccc(F)c(C(=O)c2c[nH]c3ncc(-c4ccc(CNC(=O)COCC(=O)NCc5ccc(-c6cnc7[nH]cc(C(=O)c8c(F)ccc(NS(=O)(=O)CCC)c8F)c7c6)cc5)cc4)cc23)c1F,"Serine/threonine-protein kinase B-raf (BRAF, Homo sapiens, UniProt P15056, V600E)","enzyme activity, inhibitor, ELISA",,~56
C[C@]1(C(=O)[C@H](CC2CCCCC2)NC(=O)[C@@H]2COCCCCCC(=O)N3CCC[C@H]3C(=O)N2)CO1,"Proteasome Macropain subunit MB1 (PSMB5, Homo sapiens, UniProt P28074)","enzyme activity, inhibitor, fluorescence",,> 10000
Nc1ncc(-c2nc(N3CCOCC3)nc(N3[C@@H]4CC[C@H]3COC4)n2)c(C(F)F)n1,MTOR,"ligand displacement, TR-FRET",,21.3
Nc1ncc2c(n1)-c1c([nH]c3ccc(-c4ccc(F)cc4)cc13)CCC2,"Non-receptor tyrosine-protein kinase TYK2, JH2 (TYK2, Homo sapiens, UniProt P29597)","target engagement in cells, BRET",,> 10000
CN1CCN(c2ccc(Nc3ncc4cc(C#N)c(=O)n(C5CCCC5)c4n3)cc2)CC1,"Ephrin type-B receptor 2 (EPHB2, Homo sapiens, UniProt P29323)","enzyme activity, inhibitor",,86.8
C=CC(=O)Nc1cc(Nc2nccc(-c3cn(C4CC4)c4ccccc34)n2)c(OC)cc1N(C)CCN(C)C,"Epidermal growth factor receptor (EGFR, Homo sapiens, UniProt P00533, D761Y)","enzyme activity, inhibitor, TR-FRET",,0.84
CC(C)=CCCC(C)=CCc1c(O)cc(O)c2c(=O)c(-c3ccc(O)cc3O)coc12,BACE1,"enzyme activity, inhibitor",,45000
COc1ccc(S(=O)(=O)ON=C2C=C(C)C(=O)C(C)=C2)cc1,"Histone acetyltransferase KAT5 (KAT5, Homo sapiens, UniProt Q92993)","enzyme activity, inhibitor, radiometric",,> 100000
C=C(Cl)C(=O)Nc1cc(Nc2nc(N3CCOCC3)c3sccc3n2)c(OC)cc1N(C)CCN(C)C,EGFR L858R/T790M,"enzyme activity, inhibitor, ELISA",,63
COc1ccc2c(Oc3ccc4c(C(=O)Nc5ccccc5N)cccc4c3)ccnc2c1,MAPK8,"enzyme activity, inhibitor",,> 500
N#CC(C(=O)c1ccc(Cl)cc1Cl)=C1NC(=O)c2ccc(OCc3ccc4c(c3)OCO4)cc2N1,"Cytoplasmic dynein 2 heavy chain 1 (DYNC2H1, Homo sapiens, UniProt Q8NCM8)","ATPase activity, inhibitor",,11000
CCC(C)n1ncn(-c2ccc(N3CCN(c4ccc(OCC5COC(Cn6cncn6)(c6ccc(Cl)cc6Cl)O5)cc4)CC3)cc2)c1=O (stereo not drawn),AVPR2,"calcium signal, antagonist",,31100
Cc1ccc(C(=O)Nc2ccc(Oc3cc4cnn(C)c4cc3-c3cn[nH]c3)c(F)c2)c(=O)n1-c1ccc(F)cc1,ROS1,"phosphorylation in cells, inhibitor, western blot",,170
Cc1ncsc1-c1ccc(CNC(=O)[C@@H]2C[C@H](O)CN2C(=O)[C@@H](NC(=O)C2(F)CC2)C(C)(C)C)c(OCCc2ccc(CN3CCN(c4cc(-c5ccccc5O)nnc4N)CC3)cc2)c1,"SWI/SNF-related matrix-associated actin-dependent regulator of chromatin subfamily A member 2, bromodomain (SMARCA2, Homo sapiens, UniProt P51531)","ligand displacement, TR-FRET",,1300
CC(C)C[C@H](NC(=O)[C@H](Cc1ccccc1)NC(=O)[C@@H](N)Cc1ccc(O)cc1)C(=O)N[C@@H](Cc1ccccc1)C(=O)N[C@@H](CCCNC(=N)N)C(=O)N1CCC[C@H]1C(=O)N[C@@H](CCCNC(=N)N)C(=O)N[C@@H](CC(N)=O)C(N)=O,"Neuromedin-U receptor 2 (Mus musculus, UniProt Q8BZ39)","ligand displacement, radioligand",,0.0912
Oc1c2ccccc2c2c3c(cccc13)N=N2,"Non-receptor tyrosine-protein kinase TYK2 (TYK2, Homo sapiens, UniProt P29597)","enzyme activity, inhibitor",,440
O=C(Nc1ccc(-c2nc(-c3ccc(F)cc3)no2)cc1)C1CC(=O)N(Cc2cccnc2)C1 (stereo not drawn),RXFP3,"cAMP, antagonist, TR-FRET",,2670
C=CC(=O)Nc1cc(Nc2nccc(Nc3cc(Cl)c(F)cc3C(C)(C)O)n2)c(OC)cc1N1CC[C@@H](N(C)C)C1,ROS1,"enzyme activity, inhibitor",with preincubation,937
CC[C@@H](C(=O)Nc1ccc(C(N)=O)c(F)c1)n1cc(OC)c(-c2cc(Cl)ccc2-n2cc(C(F)(F)F)nn2)cc1=O,"Tissue-type plasminogen activator (PLAT, Homo sapiens, UniProt P00750)","enzyme activity, inhibitor",,> 10000
CCC(C)(O)C(=O)N1CCC(NC(=O)Nc2ccc(OC(F)(F)F)c(F)c2)CC1 (stereo not drawn),"Bifunctional epoxide hydrolase 2 (Ephx2, Mus musculus, UniProt P34914)","enzyme activity, inhibitor",,13
O=C(N/N=C/CN1CCCCC1)Nc1cc2c(Nc3ccc(F)c(Cl)c3)ncnc2cc1O[C@H]1CCOC1,EGFR L858R/T790M,"enzyme activity, inhibitor",,8.6
COc1cc(NC(=O)N2CCC(n3c(=O)[nH]c4c(Br)cccc43)CC2)ccc1Cl,SMUG1,"enzyme activity, inhibitor",,> 100000
COc1ccc(-c2coc3cc(O)c(CC=C(C)C)c(O)c3c2=O)c(O)c1,BACE1,"enzyme activity, inhibitor",,42000
CN1CCCN=C1/C=C/c1cccc(O)c1,Delta-aminolevulinic acid dehydratase C162A/K59N,"enzyme activity, inhibitor, absorbance","pH 8, with preincubation",18000
C[C@@H]1COCCN1c1nc(-c2cnc(N)nc2C(F)F)nc(N2CCOCC2)n1,MTOR,"ligand displacement, TR-FRET",,32.4
CC(=O)N[C@H]1CSSC[C@@H](C(=O)N[C@@H](Cc2c[nH]c3ccccc23)C(N)=O)NC(=O)[C@@H](Cc2ccccc2)NC(=O)[C@H](CCCNC(=N)N)NC1=O,"Melanocortin receptor 3 (MC3R, Homo sapiens, UniProt P41968)","ligand displacement, radioligand",,420
